The source made the active and inactive calls. No cut-off for these calls is given here.
The compounds below were run against T1, Tyrosinase (Agaricus bisporus) (UniProt O42713) (assay: Irreversible inhibition of mushroom tyrosinase assessed as oxidation of L-DOPA at 1 mmol/L […]). Conditions: not given.
T1 sequence (whole entry): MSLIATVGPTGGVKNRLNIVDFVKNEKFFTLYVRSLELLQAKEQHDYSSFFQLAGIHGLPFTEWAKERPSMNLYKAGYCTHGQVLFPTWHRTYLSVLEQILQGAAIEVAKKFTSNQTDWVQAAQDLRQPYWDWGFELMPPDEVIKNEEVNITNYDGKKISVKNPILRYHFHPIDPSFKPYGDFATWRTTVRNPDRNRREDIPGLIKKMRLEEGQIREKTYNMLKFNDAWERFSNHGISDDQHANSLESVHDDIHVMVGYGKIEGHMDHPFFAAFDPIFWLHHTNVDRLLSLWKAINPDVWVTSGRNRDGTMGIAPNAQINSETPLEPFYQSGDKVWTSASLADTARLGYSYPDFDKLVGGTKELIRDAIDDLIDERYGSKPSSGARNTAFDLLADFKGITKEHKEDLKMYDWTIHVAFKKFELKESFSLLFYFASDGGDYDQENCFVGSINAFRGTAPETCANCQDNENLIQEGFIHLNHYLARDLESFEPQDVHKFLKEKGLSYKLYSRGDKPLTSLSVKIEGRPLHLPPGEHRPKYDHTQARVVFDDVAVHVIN
In short: (§1)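 Mushroom tyrosinase was run with L-DOPA as substrate. Enzyme concentration was varied at fixed inhibitor levels of 0, 0.5, 0.8 and 1.0 mmol/L. Rate (V) was plotted against enzyme concentration [E] for each inhibitor level to judge whether inhibition was reversible or irreversible.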

In the case of `CC(=O)OC[C@H]1O[C@@H](Oc2ccc(C=C3C(=O)NC(=S)NC3=O)cc2O)[C@H](OC(C)=O)[C@@H](OC(C)=O)[C@@H]1OC(C)=O`, the inhibition is reported as “Active”.

Each compound was assayed against T1, Tyrosinase (Agaricus bisporus) (assay: Irreversible inhibition of mushroom tyrosinase assessed as oxidation of L-DOPA at 0.8 mmol/L […]). Conditions: not given.
In short: as §1

`CC(=O)OC[C@H]1O[C@@H](Oc2ccc(C=C3C(=O)NC(=O)NC3=O)cc2O)[C@H](OC(C)=O)[C@@H](OC(C)=O)[C@@H]1OC(C)=O` was tested, and the inhibition was “Active”.

What follows are compounds tested against T1, Tyrosinase (Agaricus bisporus). Conditions: 0.5 mmol/L.

`CC(=O)OC[C@H]1O[C@@H](Oc2ccc(C=O)cc2O)[C@H](OC(C)=O)[C@@H](OC(C)=O)[C@@H]1OC(C)=O` was tested, and the inhibition was “Active”.

The compounds below were run against T2, Tyrosinase (Agaricus bisporus, UniProt O42713) (assay: Inhibition of diphenolase activity of mushroom tyrosinase). Conditions: not given.
T2 sequence (O42713 whole entry): T1 sequence (whole entry)

Compared with `CC(=O)OC[C@H]1O[C@@H](Oc2ccccc2C=C2C(=O)NC(=O)NC2=O)[C@H](OC(C)=O)[C@@H](OC(C)=O)[C@@H]1OC(C)=O`, `CC(=O)OC[C@H]1O[C@@H](Oc2ccccc2C=C2C(=O)NC(=S)NC2=O)[C@H](OC(C)=O)[C@@H](OC(C)=O)[C@@H]1OC(C)=O` is lower in IC50: greater than 3000 µM for the first, 430 µM for the second. The second is the more potent here.

Compared with `CC(=O)OC[C@H]1O[C@@H](Oc2cccc(C=O)c2)[C@H](OC(C)=O)[C@@H](OC(C)=O)[C@@H]1OC(C)=O`, `CC(=O)OC[C@H]1O[C@@H](Oc2ccc(C=O)cc2)[C@H](OC(C)=O)[C@H](OC(C)=O)[C@@H]1OC(C)=O` is lower in IC50: greater than 3000 µM for the first, 780 µM for the second.

`CC(=O)OC[C@H]1O[C@@H](Oc2ccc(C=C3C(=O)NC(=O)NC3=O)cc2)[C@H](OC(C)=O)[C@@H](OC(C)=O)[C@@H]1OC(C)=O` and `CC(=O)OC[C@H]1O[C@@H](Oc2ccc(C=C3C(=O)NC(=O)NC3=O)cc2)[C@H](OC(C)=O)[C@H](OC(C)=O)[C@@H]1OC(C)=O` are within 1.5-fold of each other in IC50: 1270 µM for the first, 1500 µM for the second.

Compared with `CC(=O)OC[C@H]1O[C@@H](Oc2ccc(C=C3C(=O)NC(=S)NC3=O)c(O)c2)[C@H](OC(C)=O)[C@@H](OC(C)=O)[C@@H]1OC(C)=O`, `CC(=O)OC[C@H]1O[C@@H](Oc2ccc(C=C3C(=O)NC(=O)NC3=O)c(O)c2)[C@H](OC(C)=O)[C@@H](OC(C)=O)[C@@H]1OC(C)=O` is 6.2-fold higher in IC50: 280 µM for the first, 1730 µM for the second. The first is the more potent here.

Going from `CC(=O)OC[C@H]1O[C@@H](Oc2ccc(C=O)c(O)c2)[C@H](OC(C)=O)[C@@H](OC(C)=O)[C@@H]1OC(C)=O` to `CC(=O)OC[C@H]1O[C@@H](Oc2ccc(C=O)cc2O)[C@H](OC(C)=O)[C@@H](OC(C)=O)[C@@H]1OC(C)=O`, the IC50 falls from greater than 3000 µM to 430 µM.

`O=C1NC(=S)NC(=O)C1=Cc1ccc(O[C@@H]2O[C@H](CO)[C@@H](O)[C@@H](O)[C@H]2O)cc1` and `O=C1NC(=O)C(=Cc2ccc(O[C@@H]3O[C@H](CO)[C@@H](O)[C@@H](O)[C@H]3O)cc2)C(=O)N1` are within 1.5-fold of each other in IC50: 1160 µM for the first, 1630 µM for the second.

Compared with `CC(=O)OC[C@H]1O[C@@H](Oc2ccccc2C=O)[C@H](OC(C)=O)[C@@H](OC(C)=O)[C@@H]1OC(C)=O`, `CC(=O)OC[C@H]1O[C@@H](Oc2cccc(C=C3C(=O)NC(=S)NC3=O)c2)[C@H](OC(C)=O)[C@@H](OC(C)=O)[C@@H]1OC(C)=O` is lower in IC50: greater than 3000 µM for the first, 870 µM for the second. The second is the more potent here.

`CC(=O)OC[C@H]1O[C@@H](Oc2ccc(C=C3C(=O)NC(=S)NC3=O)cc2)[C@H](OC(C)=O)[C@H](OC(C)=O)[C@@H]1OC(C)=O` and `CC(=O)OC[C@H]1O[C@@H](Oc2ccc(C=C3C(=O)NC(=S)NC3=O)cc2)[C@H](OC(C)=O)[C@@H](OC(C)=O)[C@@H]1OC(C)=O` are within 1.5-fold of each other in IC50: 340 µM for the first, 230 µM for the second.

Going from `CC(=O)OC[C@H]1O[C@@H](Oc2ccc(C=C3C(=O)NC(=S)NC3=O)cc2O)[C@H](OC(C)=O)[C@@H](OC(C)=O)[C@@H]1OC(C)=O` to `CC(=O)OC[C@H]1O[C@@H](Oc2ccc(C=C3C(=O)NC(=O)NC3=O)cc2O)[C@H](OC(C)=O)[C@@H](OC(C)=O)[C@@H]1OC(C)=O`, the IC50 rises from 50 µM to 130 µM (2.6-fold).

`CC(=O)OC[C@H]1O[C@@H](Oc2cccc(C=C3C(=O)NC(=O)NC3=O)c2)[C@H](OC(C)=O)[C@@H](OC(C)=O)[C@@H]1OC(C)=O` gave an IC50 greater than 3000 µM.
